Dynein cargo inh: blocks dynein driven cargo transport along microtubules | 3617.4 mouse cells, GR-EGFP nuclear translocation imaging; test concentration mostly 20 µM; stimulated with dexamethasone, 1 µM; active compounds read low | z-score, hits read low | actives 0.47% (n = 220,000);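 active means plate z-score of nuclear minus cytoplasmic receptor signal below a set negative limit, without overly bright fluorescence or cell loss, cut at about -3.5 in these data, passing the limit was not always enough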;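 further: z-score of nuclear minus cytoplasmic ring GR-EGFP intensity difference per well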
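Also added – dexamethasone, 1.0 µM final · Buffer or medium – tet-free, stripped-serum medium · Schedule – induction 48 h, compound 1 h, agonist 30 min · Detection – formaldehyde fixation, Hoechst nuclear stain, 10x automated fluorescence imaging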
KCC2 mod: modulators of human KCC2 chloride dependent transport; Q9H2X9; AID 1456; B-score of Tl+ flux slope (higher = more flux/activation; lower = inhibition) at 10 µM; KCC2 cells, thallium flux FluoZin-2 fluorescence; actives 2.2% (n = 190,000);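 active means thallium flux slope and its plate-corrected score both differing from the plate sample mean at a set confidence after two filtering rounds, in either direction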;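 further: slope of fluorescence scaled to starting intensity during 10 to 20 s after thallium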
Autophagy mod: alters autophagy in cells; calls only at 10 µM (by protocol); actives 0.98% (n = 190,000); MEF GFP-LC3 puncta imaging; test concentration mostly 10 µM; AID 463193;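 active means percentage of spot-positive cells more than 3 SD above its plate mean, without a fluorescence outlier flag or 80% toxicity; inconclusive means no clear call, values can overlap the other calls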
Redox H2O2 prof: compounds producing H2O2 with reducing agent – biochemical, NIH compound library profiling, artefact control for MLSCN library redox annotation, primary screen. actives 0.03% (n = 200,000). AID 878. activation, % at 10 µM. DTT-dependent redox cycling H2O2, phenol red/HRP absorbance; 100% = 100 µM peroxide control, 0% = buffer;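 active means activation of at least 50% relative to the plate's high and low controls in the primary single-dose screen; inactive means activation below 50%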;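 further: compound incubated with DTT at 0.8 mM final as the reducing agent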
ROMK mod: human ROMK K+ channel modulation, primary screen. P48048. Tet-inducible ROMK, thallium flux fluorescence; actives lie on both sides. B-score at 10 µM. actives 2% (n = 130,000). AID 1918;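 active means signal ratio slope over the read window, or its plate-corrected B-score, at least 3 SD from the plate mean, either direction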;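 further: B-score of the F/F0 ratio slope over 7 to 12 s after thallium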
Target sequence (P48048 whole entry, looked up): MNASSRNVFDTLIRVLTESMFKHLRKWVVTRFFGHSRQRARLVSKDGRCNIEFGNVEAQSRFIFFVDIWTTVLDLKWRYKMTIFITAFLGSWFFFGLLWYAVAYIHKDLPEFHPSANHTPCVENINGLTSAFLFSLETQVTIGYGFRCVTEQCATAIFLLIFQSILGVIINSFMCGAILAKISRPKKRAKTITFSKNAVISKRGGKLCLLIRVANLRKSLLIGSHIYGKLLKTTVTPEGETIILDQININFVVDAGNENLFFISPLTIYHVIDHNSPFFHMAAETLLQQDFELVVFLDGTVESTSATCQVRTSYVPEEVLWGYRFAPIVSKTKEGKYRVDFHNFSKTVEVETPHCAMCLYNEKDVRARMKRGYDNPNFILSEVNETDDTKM
KCC2 secondary: confirmation of human KCC2 transport modulators | actives 15% (n = 3,700) | shares compounds with KCC2 mod | normalised thallium flux (F/F0 slope) at 10 µM | AID 1713 | HEK293-KCC2, thallium flux, FluoZin2 fluorescence; active compounds read high;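 active means thallium flux slope above the same plate's solvent-only control mean plus 3 SD; inconclusive means the two replicate wells disagree; inactive means no significant difference from solvent-only control wells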
KCC2 bumet counter: thallium flux persisting under bumetanide in KCC2 cells, counter-screen secondary assay; shares compounds with KCC2 mod; HEK293-KCC2 + bumetanide/ouabain, thallium flux FluoZin2; active compounds read high; normalized thallium flux at 10 µM; actives 49% (n = 3,700);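 active means thallium entry rate above the same plate's blocked-transporter control wells by more than 3 SD; inconclusive means the two repeat wells disagree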;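 further: raw slope of fluorescence over initial fluorescence between 10 and 20 s after thallium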
KCC2 sec2: KCC2 (human) modulation, second secondary assay | shares compounds with KCC2 mod | HEK293-KCC2, thallium flux FluoZin2 fluorescence; actives lie on both sides; F/F0 rise rate, 10–20 s post-thallium | normalized thallium flux at 10 µM | actives 23% (n = 3,700);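 active means thallium flux slope more than 3 SD above or below the plate's solvent-only control mean, mostly below; inconclusive means the two repeat wells disagreed; inactive means no significant shift from solvent-only controls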
HEK counter1: counter-screen for KCC2 modulators: effect in parental HEK293 cells. shares compounds with KCC2 mod. thallium flux FluoZin2, ouabain; baseline-ratio fluorescence slope, 10–20 s after thallium. thallium flux rate (normalised fluorescence) at 10 µM. actives 46% (n = 3,700). AID 1716;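 active means thallium flux rate significantly above the same plate's solvent-only control wells, beyond their mean plus 3 SD; inconclusive means the two replicate wells gave conflicting results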
KCC2 ouabain: modulates human KCC2 on retest with ouabain; shares compounds with KCC2 mod; HEK293-KCC2, thallium flux FluoZin2 fluorescence; bidirectional: low = inhibitor, high = activator; raw Tl+ flux slope (below DMSO = inhibition, above = activation) at 10 µM; actives 48% (n = 3,700);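 active means thallium flux slope beyond 3 SD from same-plate DMSO control mean in most replicates, usually higher, sometimes lower; inconclusive means repeat tests gave conflicting results; inactive means no significant difference from controls in most replicates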;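 further: slope of initial-normalized fluorescence between seconds 10 and 20 after thallium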
HEK counter2: parental HEK flux effect, counter-screen 2 | shares compounds with KCC2 mod | HEK293 parental, thallium flux FluoZin-2 fluorescence slope | thallium flux slope at 10 µM | actives 33% (n = 3,700);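 active means thallium flux slope above the same plate's solvent-control mean plus 3 SD in both duplicate wells; inconclusive means duplicate wells that disagreed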;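 further: run without ouabain in cells lacking the KCC2 cotransporter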
Each line names hits and unclear results; the compound was inactive in the other large screens (follow-up assays come after a bar, where shown). Hits are enriched below; roughly 4.1% of the tested compounds scored in any of these assays.

C=CCNC(=O)c1cc(Cl)cc(Cl)c1	none (no result: KCC2 mod)
Cc1nn(-c2ccc(Cl)cc2)c(=O)c2c(C)noc12	none (no result: Autophagy mod, Redox H2O2 prof)
CCN(CC)S(=O)(=O)c1ccc(NC(=O)CSc2ncnc3ccccc23)cc1	KCC2 mod -5.16 | KCC2 secondary inactive | KCC2 bumet counter inactive | KCC2 sec2 inconclusive | HEK counter1 inactive | KCC2 ouabain 0.0132 | HEK counter2 inactive
O=C1CCCC(=O)C1=C1SCCS1	none (no result: ROMK mod)
COC(=O)c1ccccc1NC(=O)COC(=O)C1CCCCC1	none (no result: Autophagy mod, Redox H2O2 prof, ROMK mod)
Cc1c(NC(=O)CN2C(=O)c3ccccc3S2(=O)=O)c(=O)n(-c2ccccc2)n1C	KCC2 mod 3.43 | KCC2 secondary inactive | KCC2 bumet counter inactive | KCC2 sec2 inactive | HEK counter1 inactive | KCC2 ouabain inactive | HEK counter2 inconclusive
O=C(O)c1cc(-c2ccc(Cl)cc2)n(-c2ccc(Cl)cc2)n1	none
O=C(COC(=O)c1cc(=O)[nH]c2ccccc12)Nc1nc(-c2ccccc2)cs1	none
Cc1cc(C)cc(NC(=S)N=Nc2c(O)n(C)c3ccc(S(=O)(=O)N4CCOCC4)cc23)c1	KCC2 mod 6.75 (no result: ROMK mod) | KCC2 secondary inactive | KCC2 bumet counter 0.0176 | KCC2 sec2 inconclusive | HEK counter1 0.0245 | KCC2 ouabain 0.0275 | HEK counter2 0.017
O=C(c1ccc2c(=O)n(C3CCCC3)c(=S)[nH]c2c1)N1CCCCCC1	KCC2 mod 5.32 | KCC2 secondary inactive | KCC2 bumet counter 0.0247 | KCC2 sec2 inactive | HEK counter1 0.0101 | KCC2 ouabain inactive | HEK counter2 0.0128
O=S(=O)(NC(=S)NC1CCCCC1)c1ccc(Br)cc1	KCC2 mod 11 | KCC2 secondary 0.012 | KCC2 bumet counter 0.028 | KCC2 sec2 inactive | HEK counter1 0.023 | KCC2 ouabain 0.033 | HEK counter2 0.012
CCOC(=O)c1ccc(N/C=C\C(=O)c2cccc(OC)c2)cc1	none (no result: ROMK mod)
Nc1nc2c(F)c(F)c(F)cc2s1	none
Cc1ccc(-n2cc(-c3ccccc3)c3c(N4CCN(C)CC4)ncnc32)cc1	none
N=C1C(c2nc(-c3ccc(Cl)cc3)cs2)=C(O)CN1CCCN1CCOCC1	none
COC(=O)c1cc(=O)n(Cc2cccs2)c(=Nc2ccc(F)cc2)s1	none (no result: ROMK mod)
Cc1nn(Cc2c(F)c(F)c(F)c(F)c2F)c(C)c1NC(=O)c1ccc(COc2ccccc2Cl)o1	KCC2 mod -6.4 (no result: ROMK mod) | KCC2 secondary inactive | KCC2 bumet counter inactive | KCC2 sec2 inactive | HEK counter1 inactive | KCC2 ouabain 0.015 | HEK counter2 inactive
O=C(NCc1ccc(F)cc1)C(=O)Nc1nc(C23CC4CC(CC(C4)C2)C3)cs1	KCC2 mod 8.9 | KCC2 secondary inactive | KCC2 bumet counter 0.038 | KCC2 sec2 inactive | HEK counter1 0.021 | KCC2 ouabain 0.034 | HEK counter2 0.018
Cc1cccc(NC(NC(=O)c2ccccc2[N+](=O)[O-])C(Cl)(Cl)Cl)c1 (stereo unspecified)	none
O=c1c2ccccc2nc(-c2ccc(Cl)cc2Cl)n1O	KCC2 mod 5.72 | KCC2 secondary 0.0121 | KCC2 bumet counter 0.0198 | KCC2 sec2 inactive | HEK counter1 0.0116 | KCC2 ouabain 0.0291 | HEK counter2 inactive
Cn1c(Cc2c[nH]c3ccccc23)n[nH]c1=S	none (no result: KCC2 mod) | KCC2 secondary inactive | KCC2 bumet counter inactive | KCC2 sec2 inactive | HEK counter1 inconclusive | KCC2 ouabain inconclusive | HEK counter2 inactive
c1ccc2sc(SN3CCOCC3)nc2c1	KCC2 mod 2.8 (no result: ROMK mod) | KCC2 secondary inactive | KCC2 bumet counter 0.013 | KCC2 sec2 inactive | HEK counter1 0.011 | KCC2 ouabain inactive | HEK counter2 inconclusive
CCOC(=O)C1(CCCc2ccccc2)CCN(Cc2cnc(C)s2)CC1	KCC2 mod -4.9 | KCC2 secondary inconclusive | KCC2 bumet counter inactive | KCC2 sec2 inconclusive | HEK counter1 inactive | KCC2 ouabain inactive | HEK counter2 inactive
CCOC(=O)C(=O)Nc1ccc(Oc2ccccc2)cc1	KCC2 mod -4 | KCC2 secondary inactive | KCC2 bumet counter inactive | KCC2 sec2 inactive | HEK counter1 inactive | KCC2 ouabain 0.017 | HEK counter2 inactive
COc1ccc(N(C(C)C(=O)N2CCC(Cc3ccccc3)CC2)S(C)(=O)=O)cc1 (stereo unspecified)	KCC2 mod -3.6 | KCC2 secondary inconclusive | KCC2 bumet counter inactive | KCC2 sec2 inactive | HEK counter1 inactive | KCC2 ouabain 0.015 | HEK counter2 inactive
S=C(NNc1ccnc2cc(Cl)ccc12)Nc1ccccc1Cl	none
COC(=O)c1cc(OC)c(OC)cc1NC(=O)c1cc(OC)cc(OC)c1	KCC2 mod 5.35 | KCC2 secondary inactive | KCC2 bumet counter inactive | KCC2 sec2 inactive | HEK counter1 inactive | KCC2 ouabain inactive | HEK counter2 inactive
C/C(N)=C(/C#N)C(=O)CSc1nc2ccccc2c(=O)n1Cc1ccc(C)cc1	KCC2 mod 22 | KCC2 secondary inactive | KCC2 bumet counter 0.021 | KCC2 sec2 inactive | HEK counter1 0.025 | KCC2 ouabain 0.029 | HEK counter2 0.016
S=C1CSc2ccccc2N1	KCC2 mod 8.6 (no result: ROMK mod) | KCC2 secondary inactive | KCC2 bumet counter 0.016 | KCC2 sec2 inactive | HEK counter1 0.014 | KCC2 ouabain inconclusive | HEK counter2 0.014
CCN(CC)c1ccc(NC(=O)c2ccccc2F)cc1	KCC2 mod -6.19 (no result: ROMK mod) | KCC2 secondary inactive | KCC2 bumet counter inconclusive | KCC2 sec2 inactive | HEK counter1 inactive | KCC2 ouabain inactive | HEK counter2 inactive
Cc1ccc(C2c3c(oc4ccccc4c3=O)C(=O)N2c2nnc(C)s2)o1 (stereo unspecified)	none (no result: ROMK mod)
COc1ccc2[nH]c3c(NCCN4CCCCC4)ncnc3c2c1	KCC2 mod -5.2 (no result: ROMK mod) | KCC2 secondary inactive | KCC2 bumet counter inactive | KCC2 sec2 inactive | HEK counter1 inactive | KCC2 ouabain inactive | HEK counter2 inactive

Screening data: PubChem BioAssay, several laboratories
